# Source: ChEMBL document CHEMBL5724801, “EUbOPEN Chemogenomics Library - Multiplex” (2024)
# “And” between values parts separate entries of the source, which are not always exact repeats. Identical values can stand only once.
# Legend:
# HEK-293T = assay: Multiplex assay against HEK293T; assay type: toxicity, cell-based; details: human
# Summary of the method: (§1)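 Live cells were stained at seeding with Hoechst33342, BioTracker Green Microtubule Cytoskeleton Dye, MitoTracker Red and Annexin V Alexa Fluor 680. Following compound addition, they were imaged on a CQ1 microscope at 37°C and 5% CO2 and gated by CellPathfinder machine learning into Hoechst high-intensity objects or normal cells, with normal cells split into healthy, pyknosed or fragmented nuclei and pyknosed cells into mitotic or apoptotic. Tubulin, mitochondrial-mass and membrane-permeability phenotypes are per cents of healthy-nucleus cells.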
# U2OS = assay: Multiplex assay against U2OS; assay type: toxicity, cell-based; details: human; summary of the method: as §1
# [1] = 12 h, 1 µM, compound concentration 1 uM
# [2] = 12 h, 10 µM, compound concentration 10 uM
# [3] = 24 h, 1 µM, compound concentration 1 uM
# [4] = 24 h, 10 µM, compound concentration 10 uM
# [5] = 48 h, 1 µM, compound concentration 1 uM
# [6] = 48 h, 10 µM, compound concentration 10 uM
smiles,measurement,setting,value
O=C(NCCN1CCC(n2c(=O)[nH]c3cc(Cl)ccc32)CC1)c1ccc(F)cc1 [HALOPEMIDE],Population Apoptotic (%),HEK-293T; [1],46% and 43%
same,Population Fragmented Nuclei (%),HEK-293T; [1],5%
same,Population Healthy Nuclei (%),HEK-293T; [1],81% and 79%
same,Population Hoechst High Intensity Objects (%),HEK-293T; [1],7% and 10%
same,Population Membrane Permeable-Phenotype (%),HEK-293T; [1],0%
same,Population Mitochondria Different-Phenotype (%),HEK-293T; [1],54% and 62%
same,Population Mitotic Cells (%),HEK-293T; [1],53% and 56%
same,Population Normal (%),HEK-293T; [1],92% and 89%
same,Population Pyknosed Nuclei (%),HEK-293T; [1],13% and 15%
same,Population Tubulin-Different-Phenotype (%),HEK-293T; [1],42% and 29%
same,Total Cell Count,HEK-293T; [1],334 and 373
same,Population Apoptotic (%),HEK-293T; [2],39% and 65%
same,Population Fragmented Nuclei (%),HEK-293T; [2],5% and 6%
same,Population Healthy Nuclei (%),HEK-293T; [2],74% and 72%
same,Population Hoechst High Intensity Objects (%),HEK-293T; [2],14% and 13%
same,Population Membrane Permeable-Phenotype (%),HEK-293T; [2],0% and 1%
same,Population Mitochondria Different-Phenotype (%),HEK-293T; [2],76% and 84%
same,Population Mitotic Cells (%),HEK-293T; [2],60% and 34%
same,Population Normal (%),HEK-293T; [2],85% and 86%
same,Population Pyknosed Nuclei (%),HEK-293T; [2],20% and 21%
same,Population Tubulin-Different-Phenotype (%),HEK-293T; [2],68% and 59%
same,Total Cell Count,HEK-293T; [2],460 and 319
same,Population Apoptotic (%),HEK-293T; [3],40%
same,Population Fragmented Nuclei (%),HEK-293T; [3],7% and 9%
same,Population Healthy Nuclei (%),HEK-293T; [3],79%
same,Population Hoechst High Intensity Objects (%),HEK-293T; [3],3% and 6%
same,Population Membrane Permeable-Phenotype (%),HEK-293T; [3],1% and 0%
same,Population Mitochondria Different-Phenotype (%),HEK-293T; [3],35% and 37%
same,Population Mitotic Cells (%),HEK-293T; [3],59%
same,Population Normal (%),HEK-293T; [3],96% and 93%
same,Population Pyknosed Nuclei (%),HEK-293T; [3],12% and 11%
same,Population Tubulin-Different-Phenotype (%),HEK-293T; [3],24% and 21%
same,Total Cell Count,HEK-293T; [3],471 and 508
same,Population Apoptotic (%),HEK-293T; [4],27% and 64%
same,Population Fragmented Nuclei (%),HEK-293T; [4],8% and 9%
same,Population Healthy Nuclei (%),HEK-293T; [4],72% and 70%
same,Population Hoechst High Intensity Objects (%),HEK-293T; [4],8%
same,Population Membrane Permeable-Phenotype (%),HEK-293T; [4],1% and 0%
same,Population Mitochondria Different-Phenotype (%),HEK-293T; [4],63% and 78%
same,Population Mitotic Cells (%),HEK-293T; [4],72% and 35%
same,Population Normal (%),HEK-293T; [4],91%
same,Population Pyknosed Nuclei (%),HEK-293T; [4],19% and 20%
same,Population Tubulin-Different-Phenotype (%),HEK-293T; [4],64% and 62%
same,Total Cell Count,HEK-293T; [4],580 and 361
same,Population Apoptotic (%),HEK-293T; [5],30% and 28%
same,Population Fragmented Nuclei (%),HEK-293T; [5],13%
same,Population Healthy Nuclei (%),HEK-293T; [5],79%
same,Population Hoechst High Intensity Objects (%),HEK-293T; [5],1% and 3%
same,Population Membrane Permeable-Phenotype (%),HEK-293T; [5],1% and 0%
same,Population Mitochondria Different-Phenotype (%),HEK-293T; [5],21%
same,Population Mitotic Cells (%),HEK-293T; [5],69% and 71%
same,Population Normal (%),HEK-293T; [5],98% and 96%
same,Population Pyknosed Nuclei (%),HEK-293T; [5],6% and 7%
same,Population Tubulin-Different-Phenotype (%),HEK-293T; [5],16% and 10%
same,Total Cell Count,HEK-293T; [5],841 and 675
same,Population Apoptotic (%),HEK-293T; [6],37% and 60%
same,Population Fragmented Nuclei (%),HEK-293T; [6],14%
same,Population Healthy Nuclei (%),HEK-293T; [6],72% and 74%
same,Population Hoechst High Intensity Objects (%),HEK-293T; [6],8% and 6%
same,Population Membrane Permeable-Phenotype (%),HEK-293T; [6],1%
same,Population Mitochondria Different-Phenotype (%),HEK-293T; [6],57% and 64%
same,Population Mitotic Cells (%),HEK-293T; [6],62% and 40%
same,Population Normal (%),HEK-293T; [6],91% and 93%
same,Population Pyknosed Nuclei (%),HEK-293T; [6],12% and 11%
same,Population Tubulin-Different-Phenotype (%),HEK-293T; [6],55%
same,Total Cell Count,HEK-293T; [6],706 and 531
same,Population Apoptotic (%),U2OS; [1],95% and 50%
same,Population Fragmented Nuclei (%),U2OS; [1],24% and 13%
same,Population Healthy Nuclei (%),U2OS; [1],65% and 79%
same,Population Hoechst High Intensity Objects (%),U2OS; [1],1% and 0%
same,Population Membrane Permeable-Phenotype (%),U2OS; [1],6% and 7%
same,Population Mitochondria Different-Phenotype (%),U2OS; [1],1% and 2%
same,Population Normal (%),U2OS; [1],98% and 100%
same,Population Pyknosed Nuclei (%),U2OS; [1],10% and 7%
same,Population Tubulin-Different-Phenotype (%),U2OS; [1],2% and 3%
same,Total Cell Count,U2OS; [1],209 and 105
same,Population Apoptotic (%),U2OS; [2],68% and 61%
same,Population Fragmented Nuclei (%),U2OS; [2],19% and 12%
same,Population Healthy Nuclei (%),U2OS; [2],65% and 78%
same,Population Hoechst High Intensity Objects (%),U2OS; [2],4% and 1%
same,Population Membrane Permeable-Phenotype (%),U2OS; [2],23% and 26%
same,Population Mitochondria Different-Phenotype (%),U2OS; [2],11% and 32%
same,Population Mitotic Cells (%),U2OS; [2],31% and 38%
same,Population Normal (%),U2OS; [2],95% and 98%
same,Population Pyknosed Nuclei (%),U2OS; [2],15% and 8%
same,Population Tubulin-Different-Phenotype (%),U2OS; [2],15% and 27%
same,Total Cell Count,U2OS; [2],244 and 152
same,Population Apoptotic (%),U2OS; [3],91% and 81%
same,Population Fragmented Nuclei (%),U2OS; [3],22% and 15%
same,Population Healthy Nuclei (%),U2OS; [3],68% and 72%
same,Population Hoechst High Intensity Objects (%),U2OS; [3],1% and 0%
same,Population Membrane Permeable-Phenotype (%),U2OS; [3],6% and 10%
same,Population Mitochondria Different-Phenotype (%),U2OS; [3],1% and 3%
same,Population Mitotic Cells (%),U2OS; [3],8% and 18%
same,Population Normal (%),U2OS; [3],98% and 99%
same,Population Pyknosed Nuclei (%),U2OS; [3],9% and 12%
same,Population Tubulin-Different-Phenotype (%),U2OS; [3],1% and 8%
same,Total Cell Count,U2OS; [3],241 and 132
